Tests used:
[1] = Selectivity index, ratio of IC50 for cytotoxicity in human NHDF cells to IC50 for cytotoxicity in human KB cells
Procedure, shortened: (§1)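 Selectivity index is the IC50 in normal HDF fibroblasts divided by the IC50 in the given cancer line.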

HepG2 = assay: Cytotoxicity in human HepG2 cells assessed as reduction in cell viability incubated for 72 hrs by SRB assay; assay type: functional, cell-based; conditions: HepG2, 72 h
Procedure, shortened: (§2)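 SRB assay of cell viability in human cancer lines (HeLa, KB, A549, U87, HepG2) and normal dermal fibroblasts (HDF). IC50 values are […] of three independent experiments.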

[2] = Selectivity index, ratio of IC50 for cytotoxicity in human NHDF cells to IC50 for cytotoxicity in human HeLa cells; procedure, shortened: as §1
A549 = assay: Cytotoxicity in human A549 cells assessed as reduction in cell viability incubated for 72 hrs by SRB assay; assay type: functional, cell-based; conditions: A549, 72 h; procedure, shortened: as §2
KB = assay: Cytotoxicity in human KB cells assessed as reduction in cell viability incubated for 72 hrs by SRB assay; assay type: functional, cell-based; procedure, shortened: as §2
U-87 MG = assay: Cytotoxicity in human U87 cells assessed as reduction in cell viability incubated for 72 hrs by SRB assay; assay type: functional, cell-based, U-87MG ATCC; procedure, shortened: as §2
[3] = Selectivity index, ratio of IC50 for cytotoxicity in human NHDF cells to IC50 for cytotoxicity in human U87 cells; procedure, shortened: as §1
[4] = Selectivity index, ratio of IC50 for cytotoxicity in human NHDF cells to IC50 for cytotoxicity in human HepG2 cells; procedure, shortened: as §1
HeLa = assay: Cytotoxicity in human HeLa cells assessed as reduction in cell viability incubated for 72 hrs by SRB assay; assay type: functional, cell-based; procedure, shortened: as §2
NHDF = assay: Cytotoxicity in human NHDF cells assessed as reduction in cell viability incubated for 72 hrs by SRB assay; assay type: cell-based; procedure, shortened: as §2
[5] = Selectivity index, ratio of IC50 for cytotoxicity in human NHDF cells to IC50 for cytotoxicity in human A549 cells; procedure, shortened: as §1

Compound | Ratio IC50 [1] | IC50 (HepG2) [µM] | Ratio IC50 [2] | IC50 (A549) [µM] | IC50 (KB) [µM] | IC50 (U-87 MG) [µM] | Ratio IC50 [3] | Ratio IC50 [4] | IC50 (HeLa) [µM] | IC50 (NHDF) [µM] | Ratio IC50 [5]
CC(C)(C)OC(=O)O[C@H]1C[C@H](n2cc(F)c(=O)[nH]c2=O)O[C@@H]1Cn1cc(CNc2ccn([C@@H]3O[C@H](CO)[C@@H](O)C3(F)F)c(=O)n2)nn1 | 2.97 | 5.71 | 2.94 | 5.86 | 4.62 | 4.73 | 2.91 | 2.41 | 4.68 | 13.7 | 2.35
CC(C)(C)OC(=O)O[C@@H]1[C@@H](Cn2cc(COC(=O)Nc3ccn([C@@H]4O[C@H](CO)[C@@H](O)C4(F)F)c(=O)n3)nn2)O[C@@H](n2ccc(N)nc2=O)C1(F)F | 4.16 | 2.34 | 4.38 | 2.17 | 2.12 | 2.21 | 3.99 | 3.77 | 2.01 | 8.81 | 4.06
Cc1cn([C@H]2C[C@H](O)[C@@H](Cn3cc(COC(=O)Nc4ccn([C@@H]5O[C@H](CO)[C@@H](O)C5(F)F)c(=O)n4)nn3)O2)c(=O)[nH]c1=O | – | 14.6 | – | 13.4 | 13.1 | 13.5 | – | – | 13.5 | 16.9 | –
Cc1cn([C@H]2C[C@H](N=[N+]=[N-])[C@@H](CO)O2)c(=O)[nH]c1=O [ZIDOVUDINE] | 1.48 | 13 | 1.34 | 11.9 | 9.77 | 11.9 | 1.21 | 1.11 | 10.8 | 14.4 | 1.22
O=c1[nH]c(=O)n([C@H]2C[C@H](O)[C@@H](CO)O2)cc1F [FLOXURIDINE] | 1.5 | – | 2.01 | 5.91 | – | 6.14 | 2.13 | 1.47 | – | 13.1 | 2.21
CC(C)(C)OC(=O)O[C@@H]1[C@@H](Cn2cc(CNc3ccn([C@@H]4O[C@H](CO)[C@@H](O)C4(F)F)c(=O)n3)nn2)O[C@@H](n2ccc(N)nc2=O)C1(F)F | 2.67 | 5.19 | 2.65 | 4.23 | 4.09 | 4.54 | 2.4 | 2.1 | 4.11 | 10.9 | 2.58
Nc1ccn([C@@H]2O[C@H](Cn3cc(COC(=O)Nc4ccn([C@@H]5O[C@H](CO)[C@@H](O)C5(F)F)c(=O)n4)nn3)[C@@H](O)C2(F)F)c(=O)n1 | – | 10.8 | – | 11.4 | 11.3 | 12.6 | – | – | 12.4 | 15.8 | –
O=C(Nc1ccn([C@@H]2O[C@H](Cn3cc(CNc4ccn([C@@H]5O[C@H](CO)[C@@H](O)C5(F)F)c(=O)n4)nn3)[C@@H](OC(=O)c3ccccc3)C2(F)F)c(=O)n1)c1ccccc1 | – | 5.82 | – | 6.01 | 5.34 | 5.5 | – | – | 5.41 | 14.2 | –
O=C(Nc1ccn([C@@H]2O[C@H](CO)[C@@H](O)C2(F)F)c(=O)n1)OCc1cn(C[C@H]2O[C@@H](n3cc(F)c(=O)[nH]c3=O)C[C@@H]2O)nn1 | – | 7.66 | – | 8.01 | 6.52 | 7.56 | – | – | 6.7 | 10.2 | –
O=C(Nc1ccn([C@@H]2O[C@H](CO)[C@@H](O)C2(F)F)c(=O)n1)OCc1cn(C[C@H]2O[C@@H](n3ccc(NC(=O)c4ccccc4)nc3=O)C(F)(F)[C@@H]2OC(=O)c2ccccc2)nn1 | 2.91 | 3.51 | 2.83 | 3.32 | 3.13 | 3.41 | 2.67 | 2.6 | 3.22 | 9.12 | 2.75
Cc1cn([C@H]2C[C@H](OC(=O)OC(C)(C)C)[C@@H](Cn3cc(CNc4ccn([C@@H]5O[C@H](CO)[C@@H](O)C5(F)F)c(=O)n4)nn3)O2)c(=O)[nH]c1=O | – | 6.34 | – | 6.07 | 7.07 | 6.97 | – | – | 6.3 | 14.2 | –
CC(C)(C)OC(=O)O[C@@H]1[C@@H](Cn2cc(COC(=O)Nc3ccn([C@@H]4O[C@H](CO)[C@@H](O)C4(F)F)c(=O)n3)nn2)O[C@@H](n2ccc(NC(=O)OCc3ccccc3)nc2=O)C1(F)F | 4.94 | 1.01 | 4.83 | 0.83 | 0.95 | 1.09 | 4.3 | 4.64 | 0.97 | 4.69 | 5.65
CC(C)(C)OC(=O)O[C@@H]1[C@@H](Cn2cc(CNc3ccn([C@@H]4O[C@H](CO)[C@@H](O)C4(F)F)c(=O)n3)nn2)O[C@@H](n2ccc(NC(=O)OCc3ccccc3)nc2=O)C1(F)F | 2.63 | 3.93 | 2.6 | 3.24 | 3.09 | 3.81 | 2.13 | 2.07 | 3.12 | 8.12 | 2.51
O=C(Nc1ccn([C@@H]2O[C@H](Cn3cc(CNc4ccn([C@@H]5O[C@H](CO)[C@@H](O)C5(F)F)c(=O)n4)nn3)[C@@H](O)C2(F)F)c(=O)n1)OCc1ccccc1 | 2.44 | 4.64 | 2.39 | 4.31 | 4.14 | 4.45 | 2.27 | 2.18 | 4.23 | 10.1 | 2.34
Cc1cn([C@H]2C[C@H](OC(=O)OC(C)(C)C)[C@@H](Cn3cc(COC(=O)Nc4ccn([C@@H]5O[C@H](CO)[C@@H](O)C5(F)F)c(=O)n4)nn3)O2)c(=O)[nH]c1=O | – | 11.1 | – | 8.5 | 10.7 | 9.68 | – | – | 9.65 | 15 | –
Nc1ccn([C@@H]2O[C@H](CO)[C@@H](O)[C@@H]2O)c(=O)n1 [CYTARABINE] | 1.23 | – | 1.41 | 3.47 | – | 2.88 | 1.73 | 1.75 | – | 4.99 | 1.44
Nc1ccn([C@@H]2O[C@H](Cn3cc(CNc4ccn([C@@H]5O[C@H](CO)[C@@H](O)C5(F)F)c(=O)n4)nn3)[C@@H](O)C2(F)F)c(=O)n1 | – | 15.1 | – | 16.1 | 15.9 | 16.5 | – | – | 16.2 | 29.3 | –
O=c1[nH]c(=O)n([C@H]2C[C@H](O)[C@@H](Cn3cc(CNc4ccn([C@@H]5O[C@H](CO)[C@@H](O)C5(F)F)c(=O)n4)nn3)O2)cc1F | – | 78.9 | – | 79.3 | 81.5 | 80.3 | – | – | 78.9 | 106 | –
Cc1cn([C@H]2C[C@H](O)[C@@H](Cn3cc(CNc4ccn([C@@H]5O[C@H](CO)[C@@H](O)C5(F)F)c(=O)n4)nn3)O2)c(=O)[nH]c1=O | – | 130 | – | 126 | 131 | 128 | – | – | 129 | 152 | –
